This is a sample that favours compounds with a hit; in the whole collection about 1.8% have one here.
EBI2 block: EBI2 receptor antagonists, beta-arrestin recruitment, primary screen, cell-based, luminescence, 7a,25-OHC stimulation, uHTS; 7a,25-OHC stimulated; inhibition, % at 5 µM; actives 0.81% (n = 360,000); in the data active = inhibition above about 38%;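 also: enzyme fragment complementation signal reports receptor beta-arrestin coupling in cells; 0% = agonist plus DMSO wells and 100% = wells without agonist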
APJ antag: antagonists of human apelin receptor APJ, primary screen, CHO-K1 cells, beta-arrestin complementation, luminescence; P35414; inhibition, % at 20 µM; actives 0.32% (n = 330,000);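 active = inhibition above about 40% at 20 µM, limit read from the data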;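 also: cells challenged with 10 nM apelin-13 agonist together with compound; plate controls were apelin-13 plus DMSO wells for no effect and DMSO wells lacking apelin-13 for full effect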
CXCR6 inh: CXCR6 receptor inhibitors, primary screen, cell-based, beta-arrestin, luminescence, CHO-K1 PathHunter, 1536-well; inhibition, % at 20 µM; actives 0.36% (n = 360,000); AID 602244, 2012; in the data active = inhibition above about 34%, passing the limit was not always enough;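 also: antagonist mode with CXCL16 agonist at 10 nM final; 0% = 10 nM CXCL16 with DMSO and 100% = unstimulated wells without agonist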
APJ ag: agonists of human apelin receptor APJ, primary screen, CHO-K1 cells, PathHunter beta-arrestin, luminescence | AID 2520, 2010 | 0% DMSO wells, 100% apelin | activation, % at 20 µM | actives 0.11% (n = 330,000) | P35414;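 active = activation more than six SD over the plate average, tested at 20 µM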;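 also: 0% = DMSO alone and 100% = apelin-13 at 10 nM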
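Test system: CHO-K1 APJ beta-arrestin complementation cell line. Amount: cell density 1000 per well. Controls: DMSO negative, 10 nM Apelin-13 positive. Signal: luminescent beta-gal fragment complementation, chemiluminescent substrate. Read-out basis: agonist-driven arrestin binding to APJ. Timing: compound stimulation 90 min at 25 °C, detection 60 min.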
CCR6 antagonist: CCR6 receptor antagonists, primary screen, cell-based, CHO-K1, luminescence, beta-arrestin, uHTS. CHO-K1 CCR6 PathHunter beta-arrestin, CCL20-stimulated. inhibition, % at 20 µM. actives 0.49% (n = 340,000). AID 493098, 2011;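 active = compounds whose inhibition of the agonist-driven luminescence signal at 20 µM reaches about 50%, limit read from the data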;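 also: cells stimulated with CCL20 at 14 nM final; plate controls were DMSO with CCL20 for no effect and DMSO without agonist for full effect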
B2AR ag: beta2AR agonists driving receptor internalization, primary screen, cell-based, FAP fluorogen, flow cytometry; actives 0.43% (n = 340,000); response, % (concentration not given with the values); Beta-2 adrenergic receptor (Homo sapiens), P07550; Am2.2-beta2AR cells;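 active = response above a set limit, near 3 SD of response in nonfluorescent compounds, cut at about 42% in these data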
Target sequence (P07550 whole entry, looked up): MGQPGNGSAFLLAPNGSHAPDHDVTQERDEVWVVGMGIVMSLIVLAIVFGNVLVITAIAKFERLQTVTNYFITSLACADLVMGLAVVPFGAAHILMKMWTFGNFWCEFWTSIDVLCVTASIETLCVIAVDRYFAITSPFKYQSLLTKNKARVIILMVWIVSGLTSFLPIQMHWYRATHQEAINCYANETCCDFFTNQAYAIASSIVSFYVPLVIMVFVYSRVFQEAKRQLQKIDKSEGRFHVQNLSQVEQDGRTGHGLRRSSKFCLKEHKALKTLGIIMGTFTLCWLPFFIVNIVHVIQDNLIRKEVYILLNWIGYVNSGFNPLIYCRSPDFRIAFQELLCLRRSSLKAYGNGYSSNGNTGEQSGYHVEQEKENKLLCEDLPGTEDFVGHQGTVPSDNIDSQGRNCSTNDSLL
Beta2AR ag CP1: beta2AR agonists via receptor internalization, confirmation, cell-based, FAP fluorogen, flow cytometry, single point, cherry pick 1; Am2.2-beta2AR cells, FAP surface receptor; hits give low values; shares compounds with B2AR ag; actives 25% (n = 1,100); percent response (surface receptor), % at 10 µM;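 active = surface receptor percent response at or below 58%, roughly 3 SD from nonfluorescent compounds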
FAP fluor counter: flagged in Am2.2 fluorescence counterscreen for beta-2AR agonists. calls only at 10 µM. shares compounds with B2AR ag. AID 588765. 1,100 tested, under 10 active. Am2.2 cells, FAP fluorogen flow cytometry; hits give low values;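 active = percent response below a set limit in fluorescence channel 1 and below 50% in channel 8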
Starred values were filed as active, the others as inactive; i = inactive; . = no result shown.

SMILES	EBI2 block	APJ antag	CXCR6 inh	APJ ag	CCR6 antagonist	B2AR ag	Beta2AR ag CP1	FAP fluor counter
O=C(CCc1ccc(S(=O)(=O)N2CCOCC2)cc1)Nc1nc(COc2ccccc2)cs1	14.2	-2.1	-3.2	-2.0	-0.1	62.4*	20.0*	i
CC(=O)c1cnc(N(C)C)s1	-9.0	-2.5	-1.5	1.7	-0.3	-8.1	.	.
Cn1c(=O)n(C)c2cc([N+](=O)[O-])c(N3CCN(S(=O)(=O)c4ccc(C(C)(C)C)cc4)CC3)cc21	6.8	7.9	6.5	-0.4	2.6	48.2*	106.8	i
COc1ccccc1OCC(O)Cn1nc(C)cc1C (configuration not stated)	-5.0	13.5	-5.8	-0.5	4.7	-3.7	.	.
C=CCn1c(SCc2ccc(F)cc2)nnc1-c1sc2nc(C)cc(C)c2c1N	-9.4	-4.4	-1.2	-0.3	7.9	108.5*	28.5*	i
CCC(C)CN1C(=O)CN(S(C)(=O)=O)CC1(C)C(=O)Nc1c(C)cccc1C (configuration not stated)	7.7	.	.	.	.	.	.	.
CCOc1ccc2nc(NC(=O)CSc3nc4cccnc4n3C)sc2c1	28.0	18.8	12.5	-2.0	18.3	49.5*	89.0	i
COc1cc(CN2C[C@@H](CO)O[C@@H](n3cnc4c(N5CCCC5)ncnc43)C2)cc(OC)c1OC	-9.8	.	-0.5	.	.	.	.	.
Nc1c(C(=O)Nc2ccccc2)sc2nc3c(c(-c4ccco4)c12)CCC3	20.3	-19.2	9.5	21.7	5.8	17.1	.	.
CC1CCN(C(=O)C(C)Sc2nc(-c3ccccc3)cc(C(F)(F)F)n2)CC1 (configuration not stated)	-36.9	7.8	0.5	-3.7	20.3	14.6	111.0	i
Nc1ccc(-c2nc3ccccc3o2)cc1	4.2	3.8	-9.3	0.0	-7.0	-50.5	.	.
CC(=O)c1ccc(S(=O)(=O)N2CCN(CC(=O)NC(=O)NC3CCCCC3)CC2)cc1	-16.7	.	4.5	.	-6.5	9.0	.	.
COc1cc2nc(CN3CCN(C(C)=O)CC3)[nH]c(=O)c2cc1OC	2.8	8.2	-3.2	-1.1	-7.1	-3.1	.	.
CC(C)[C@H](NC(=O)OCc1ccccc1)C(=O)OCC(=O)N1CCCCC1	-1.7	.	-2.8	.	0.7	3.0	.	.
CSc1ccc(CNC(=O)C2(C)CCCN(C(C)=O)C2)cc1 (configuration not stated)	-12.0	.	-1.9	.	.	.	.	.
C[C@@H](NCCc1ccc(O)cc1)[C@@H](O)c1ccc(O)cc1	-1.8	5.5	4.5	-3.3	1.8	9.7	95.8	i
CC(C)NC[C@H](O)c1ccc(O)c(O)c1	-7.7	-3.5	-5.3	-1.7	6.3	.	.	.
COc1ccc(-c2cc(C(F)(F)F)n3nc(C(=O)O)cc3n2)cc1OC	-2.4	7.0	0.9	-5.0	-4.7	51.5*	99.0	i
CC(NCc1ccc(OCc2ccc(Cl)cc2)cc1)C(O)c1ccccc1 (configuration not stated)	-12.0	-1.0	-11.3	-3.1	20.6	79.2*	86.5	i
COc1ccc(C(C)=O)cc1CC(=O)N(Cc1ccccc1)c1ccccc1	18.4	20.8	-4.9	-0.1	3.5	44.7*	58.5	i
COc1ccc(Cl)cc1CC1(C)C(=O)Nc2ccc(S(=O)(=O)NC3CCCCC3)cc21 (configuration not stated)	11.1	.	-8.6	.	.	.	.	.
CNC(=O)COC(=O)c1ccccc1C(=O)c1ccc(Cl)c([N+](=O)[O-])c1	17.6	.	16.6	.	15.0	16.4	.	.

Assay outcomes (PubChem BioAssay)
